We go through five compounds from ChEMBL document CHEMBL3580585, “The synthesis of sulforaphane analogues and their protection effect against cisplatin induced cytotoxicity in kidney cells” (2014).

Assay [1] has as its system LLC-PK1. In words: Renoprotective activity against cisplatin-induced cytotoxicity in pig LLC-PK1 cells assessed as cell survival at 2.5 uM after 24 hrs by WST-1 assay in presence of 25 uM cisplatin (reference value: 60%). The class given is functional, Sus scrofa. Put shortly:
(§1)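 Pig kidney LLC-PK1 cells were given 25 µM cisplatin to cause oxidative stress, alongside test compound in dose-response format, up to 10 µM, or up to 2.5 µM for analogues toxic at high doses. Survival was read by WST-1 assay […]. Potency was taken as the concentration giving more than 60% cell survival.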
A general note: Tetrazolium assays rely on reduction of a dye to a coloured formazan, in cell work by metabolically active cells.

In assay [2] the test system is LLC-PK1. As to the kind of experiment: Renoprotective activity against cisplatin-induced cytotoxicity in pig LLC-PK1 cells assessed as increase in cell survival at >1 uM by cell imaging analysis in presence of 25 uM cisplatin. The format is functional, cell-based. Particulars: Sus scrofa.
For assay [3], the system named is LLC-PK1. In words: Renoprotective activity against cisplatin-induced cytotoxicity in pig LLC-PK1 cells assessed as decrease in apoptotic cells at 25 uM after 24 hrs by Tali image-based cytometer analysis in presence of cisplatin. The following applies: Sus scrofa. The class given is functional, cell-based. In short, it runs like this:
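LLC-PK1 cells were co-treated with cisplatin and test compound, then stained so that dead cells show red and apoptotic cells green. The percentage of apoptotic cells was counted on a Tali image-based cytometer.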

Assay [4] deals with LLC-PK1. In words: Renoprotective activity against cisplatin-induced cytotoxicity in pig LLC-PK1 cells assessed as decrease in phoshorylated JNK level by western blot analysis in presence of 25 uM cisplatin. The following applies: Sus scrofa. The class given is functional, cell-based. In short, it runs like this:
(§2)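 LLC-PK1 cells were exposed to cisplatin together with several concentrations of test compound. Phospho-JNK, p53 and cleaved caspase-3 protein levels were measured 24 h after cisplatin treatment.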
In general terms: A western blot detects proteins with antibodies after separation by electrophoresis.

The subject of assay [5] is LLC-PK1. In words: Renoprotective activity against cisplatin-induced cytotoxicity in pig LLC-PK1 cells assessed as decrease in p53 level at 2.5 uM by western blot analysis in presence of 25 uM cisplatin. The format is functional, cell-based. Particulars: Sus scrofa. In short, it runs like this: as §2
The subject of assay [6] is LLC-PK1. As to the kind of experiment: Renoprotective activity against cisplatin-induced cytotoxicity in pig LLC-PK1 cells assessed as decrease in cleaved caspase-3 level by western blot analysis in presence of 25 uM cisplatin. The class given is functional, cell-based. The following applies: Sus scrofa. In short, it runs like this: as §2
The test system of assay [7] is LLC-PK1. As to the kind of experiment: Renoprotective activity against cisplatin-induced cytotoxicity in pig LLC-PK1 cells assessed as cell survival at 10 uM after 24 hrs by WST-1 assay in presence of 25 uM cisplatin (reference value: 60%). The class given is functional, Sus scrofa. In short, it runs like this: as §1

Each structure is given as a SMILES string. Activity calls are given as the source filed them. The rule behind the calls is not given here.

As to `S=C=NCC(c1ccccc1)c1ccccc1`, the values for the Activity in the assay with LLC-PK1 [1], in the assay on LLC-PK1 [4] and in the assay with LLC-PK1 [6] were 93%, “Dose-dependent effect” and “Dose-dependent effect”, respectively. The outcome in the assay with LLC-PK1 [2], in the assay with LLC-PK1 [3] and in the assay with LLC-PK1 [5] was Active.
For `S=C=NCCc1ccc(N=C=S)cc1`, the Activity with LLC-PK1 [1] is given as greater than 80%.
As for `S=C=NCc1cccc(Cl)c1`, in the assay with LLC-PK1 [1], the Activity was greater than 80%.
For the compound `Oc1ccc(CCN=C=S)cc1`, in the assay with LLC-PK1 [1], the Activity is given as greater than 80%.
Consider `C[S+]([O-])CCCCN=C=S` (stereo not given) [SULFORAPHANE], for which, in the assay with LLC-PK1 [7], the Activity is greater than 77%.
